From PMC2862812 (Biochimica et biophysica acta, 2009)
Where no end group is shown, it is not given here.

Assay: Tryptophan fluorescence of peptides in phosphate buffer without lipid
Format: physicochemical
Settings: no lipid; from fluorescence and CD
Method in brief: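 7 μM peptide in buffer without liposomes, pH 8 or 4 (adjusted with dilute NaOH/HCl), temperature-controlled. Trp emission 310–450 nm, excitation 295 nm, slits 2–4/2 nm; CD spectra recorded in parallel.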

Compound	State of the peptide in aqueous solution (solubility / aggregation)
AAEQNPIYWARYADWLFTDLPLLLLDLLALLVDADEGT [3D]	aggregated state of the peptide in solution even at low concentrations
AAEQNPIYWARYADWLFTTPLLLLALALLVDADEGT [D25A]	probably, more aggregated in solution
AAEQNPIYWARYAEWLFTTPLLLLDLALLVDADEGT [D14E]	remain soluble and monomeric in solution

Next, values leading:

State of the peptide in aqueous solution (solubility / aggregation)	Compound
unfolded and monomeric	CC[C@H](C)[C@H](NC(=O)[C@@H]1CCCN1C(=O)[C@H](CC(N)=O)NC(=O)[C@H](CCC(N)=O)NC(=O)[C@H](CCC(=O)O)NC(=O)[C@H](C)NC(=O)[C@H](C)N)C(=O)N[C@@H](Cc1ccc(O)cc1)C(=O)N[C@@H](Cc1c[nH]c2ccccc12)C(=O)N[C@@H](C)C(=O)N[C@@H](CCCNC(=N)N)C(=O)N[C@@H](Cc1ccc(O)cc1)C(=O)N[C@@H](C)C(=O)N[C@@H](CC(=O)O)C(=O)N[C@@H](Cc1c[nH]c2ccccc12)C(=O)N[C@@H](CC(C)C)C(=O)N[C@@H](Cc1ccccc1)C(=O)N[C@H](C(=O)N[C@H](C(=O)N1CCC[C@H]1C(=O)N[C@@H](CC(C)C)C(=O)N[C@@H](CC(C)C)C(=O)N[C@@H](CC(C)C)C(=O)N[C@@H](CC(C)C)C(=O)N[C@@H](CC(=O)O)C(=O)N[C@@H](CC(C)C)C(=O)N[C@@H](C)C(=O)N[C@@H](CC(C)C)C(=O)N[C@@H](CC(C)C)C(=O)N[C@H](C(=O)N[C@@H](CC(=O)O)C(=O)N[C@@H](C)C(=O)N[C@@H](CC(=O)O)C(=O)N[C@@H](CCC(=O)O)C(=O)NCC(=O)N[C@H](C(=O)O)[C@@H](C)O)C(C)C)[C@@H](C)O)[C@@H](C)O [WT, reference compound]
remain soluble and monomeric in solution	AAEQNPIYWARYADWLFTTPLLLLELALLVDADEGT [D25E]
